Among the data in the RNAGym collection of RNA variant scans (doi:10.1126/science.aae0568) are yeast fitness values, retold here.

This sample holds only a part of the variants without activity. Where only a bound is given, the exact number is not on record here.

The labels stand for the following.
B1: tRNA (parent)
chain: GUUCCGUUGGCGUAAUGGUAACGCGUCUCCCUCCUAAGGAGAAGACUGCGGGUUCGAGUCCCGUACGGAACG

In the series the parent is B1. The series can be described thus: yeast fitness relative to wild type (ratio to wild type); higher = fitter; tRNA-Arg(CCU), competitive growth, 37 C, YPD. The gist of the method: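 A pool of Saccharomyces cerevisiae strains, each with a tRNA-Arg(CCU) gene variant at the native genomic locus, was competed in YPD at 37°C for 24 hours across six parallel replicates. The variants had been chemically synthesised at a 3% per-site mutation rate over 69 sites, and gene amplicons before and after competition were read by 100-nucleotide paired-end sequencing. Darwinian fitness relative to wild type rested on changes in genotype frequencies. Genotypes required ≥ 100 starting reads, and estimates < 0.5 were set to 0.5.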
As to GUUCCGUUGGCGUUAUGGUAACGCGGCUCCCUCCUGAGGAGAAGACUGCGGGUUCGAGUACCGUACGGAACG [A14U U26G A36G C60A], the yeast fitness is at most 0.5.

GUUCCGUUGGCGUACUGGUGACACGUCUCCCUCCUAAGGAGAAGAAUGGAGGUUCGAGUCCCGUUCGGAUCG [A15C A20G G23A C46A C49G G50A A65U A70U]: the yeast fitness was at most 0.5. On to GUUCCGUUGGCGUUAUGGAAACCCGUCUACCUCCUAAGGAGAAGACUGCGGGUUCGAGUCCCGUAAGGAACG [A14U U19A G23C C29A C66A], for which the yeast fitness is 0.549.

Take GUUCCGUUGGCGUACUGGUACCGCGUCUCCCUCCUAAGGCGAAGACUGCGGGUUCGAGGGCCGUACGGAACG [A15C A21C A40C U59G C60G]: the yeast fitness is at most 0.5. As to GUUCCGUUGGCGUUAUGGUAACGCGUCUCCCUCCUAAGGAGAAGACGGCGGGUUCGAGUCCCGUUCGGAACG [A14U U47G A65U], the yeast fitness is at most 0.5. Regarding GUUCCGUUGGCGUUAUGGUAACGCGACUCUCUCCUAAGGAGAAGACUGCGGGUUCGAGUCCCGUACGGCACG [A14U U26A C30U A69C], the yeast fitness is at most 0.5. In the case of GUUCCGUUGGCGUACUGGUACCGCGUCUCCCUCCUUAGGAGAAGACCGCGGGUUCGAGUCCCAUACGGAACG [A15C A21C A36U U47C G63A], the yeast fitness amounted to 0.578.

Regarding GUUCCGUUGGCGUACUGGUACCGCGUCUCCCUCCUUAGGAGAAGACCGCGGGUUCGAGUCCCAUACGAAACG [A15C A21C A36U U47C G63A G68A], the yeast fitness was at most 0.5.

As to GUUCCGUUGGCGUUAUGGUAACGCGUCUCCCUCCUAAGGAGAAGACAGCGGGUUCGAGUCCCGUACGGAACG [A14U U47A], the yeast fitness is 0.575. Regarding GUUCCGUUGGCGUUAAGGUAACGCGGCUGCCUCCUAAGGAGAAGACUGCGGGUUCGAGUCCCGUACGGAACG [A14U U16A U26G C29G], the yeast fitness is at most 0.5. As for GUUCCGUUGGCGUACUGGUAGUGCGUCUCCCUCCUAAGGAGAAGACUGCGGGUUCGUGUCCCGUACGGAACG [A15C A21G C22U A57U], the yeast fitness is at most 0.5. Regarding GUUCCGUUGGCGUACUGGUCACGCGUCUACCUCCUAAGGAGAAGACUGCGGGUUCGGGUCCCGUACGGAACG [A15C A20C C29A A57G], the yeast fitness came out at 0.561.

For GUUCCGUUGGCGUUAUGGUAACGCGUCUCCCUCCUAAGGAGAAGACUGCGGGUUCGAGUCCCGUACGCAGCG [A14U G68C A70G], the yeast fitness was at most 0.5.

GUUCCGUUGGCGUUAUGGUAACGCGUCUCCCUCCUAAGGAGAAGACUGCGGGUUCGAGUCCCGUACGCCACG [A14U G68C A69C]: the yeast fitness is at most 0.5. As to GUUCCGUUGGCGUUAUGGUAACGCGGCUCCCUCCUAAGGAGAAGACUGCGGGUUGGAGUCCCGUACGGAACG [A14U U26G C55G], the yeast fitness is at most 0.5. For GUUCCGUUGGCGUUAUGGUAACGCGUCCCCCUCCUAAGGAGAAGACUGCGGGUUCGAGUCCCGUACGGACCG [A14U U28C A70C], the yeast fitness was at most 0.5. GUUCCGUUGGCGUACUGGUUACGCGUCUCCGUCCUAAGGAGAAGACUCCGGGUUCGAGUCCCGUUCGGAACG [A15C A20U C31G G48C A65U]: the yeast fitness was at most 0.5. In the case of GUUCCGUUGGCGUACUGGUCACGCGUCUCCCUCCUAAGGAGAAGACUGCGGGUUGGAGUCCCGUACGGAGCG [A15C A20C C55G A70G], the yeast fitness is at most 0.5.

For GUUCCGUUGGCGUUAUGGUAACGCGUCUCCCGCCUAAGGAGAAGACUGCGGAUUCGAGUCCCCUACGGAACG [A14U U32G G52A G63C], the yeast fitness was at most 0.5. The value for GUUCCGUUGGCGUUAAGGUAACGCGUCUCCCUCCUAAGGAGAAGACUGCGGGUUCGAGUCCCGUACGGAACG [A14U U16A] was 0.667. On to GUUCCGUUGGCGUUAUGGUAACGCGUCUCCCUCCUAAGGAGAAGACUGCGGGUUCGAGUCCCGUACGCAACG [A14U G68C], for which the yeast fitness is 0.694. GUUCCGUUGGCGUUAUGGUAACGCGUCUCCCUCCUAAGGAGAAGACUGCGGGGUCGAGUCUCGUACGGAGCG [A14U U53G C61U A70G]: the yeast fitness was at most 0.5.

In the case of GUUCCGUUGGCGUACUGGUGACGCGUCUCCCUCCUAAGGAGAAGACUGCGAGUUCGAGUCCCGUACGGAACG [A15C A20G G51A], the yeast fitness is at most 0.5. In the case of GUUCCGUUGGCGUUAUGGUAACGCGUCUCCCCCCUAAGGAGAAGACUGCGGGAUAGAGUCCCGUACGGAACG [A14U U32C U53A C55A], the yeast fitness is at most 0.5.

As to GUUCCGUUGGCGUUAUGGUAACGCGUCUCCCUCCCAAGGAGAAGACUGCGGGUUCGAGUCCCGUACGGAACG [A14U U35C], the yeast fitness was 0.601. As for GUUCCGUUGGCGUUAUGGUAACGCGUCUCCCUCCGAAGGAGAAGACUGCGGGUUCGAGUCCCGUACGGAACG [A14U U35G], the yeast fitness is at most 0.5.

Take GUUCCGUUGGCGUACUGGUGACGCGUCUCCUUCCUAAGGAGCAGACUGCGGGUUCGAGUCCCGUACGGAACG [A15C A20G C31U A42C]: the yeast fitness was at most 0.5. For GUUCCGUUGGCGUUACGGUAACGCGUCUCCCUCCUAAGGAGUAGACUGCGGGUUCGAGUCCCGUACGGAACG [A14U U16C A42U], the yeast fitness is at most 0.5. For GUUCCGUUGGCGUACUGGUACCGCGUCUCCCUCCUAAGGAGAAGUCUGCGGGUUCGAGUCUCGUAUGGAACG [A15C A21C A45U C61U C66U], the yeast fitness is at most 0.5. As to GUUCCGUUGGCGUUAUGGUAACGCGCCUCCCUCCUAAGGAGAAGACUGAGGGUUCGAGUCCCGUACGGAACG [A14U U26C C49A], the yeast fitness is at most 0.5. With GUUCCGUUGGCGUACUGGUCACGCGUCUCCCUCCUAAGGACAAGACUGCGGGUUCGAGUCCCGUACGGAACG [A15C A20C G41C], the yeast fitness is at most 0.5.

Turning to GUUCCGUUGGCGUUAUGGUAACGCGUCUCCCUCCAAAGGAGACGACUGCGGGUUCGAGUCCCGUACGGAACG [A14U U35A A43C], the yeast fitness was at most 0.5.

For GUUCCGUUGGCGUUAGGGAAACGCGUCUCCCUCCUAAGGAGAAGACUGCGGGUUCGAGUCCCGUACGGAACG [A14U U16G U19A], the yeast fitness was at most 0.5. On to GUUCCGUUGGCGUACUGGUAGCGCGUGUCCCUCCUAAGGAGAAGACUGCGGGUUCGAGUCCCGUACGGUACG [A15C A21G C27G A69U], for which the yeast fitness is at most 0.5. On to GUUCCGUUGGCGUUAUGGUAACGCGACUCCCUCCUAAGGAGAAGUCUGCGGGCUCGAGUCCCGUACGGAACG [A14U U26A A45U U53C], for which the yeast fitness was found to be 0.597.

Consider GUUCCGUUGGCGUUAAGGUAAUGAGUCUCCCUCCUAAGGAGAAGACUGCGGGUUCGAGUCCCGUACGGAACG [A14U U16A C22U C24A], for which the yeast fitness is at most 0.5. As for GUUCCGUUGGCGUACUGGUGACGCCUCUUCCUCCCAAGGAGAUGACUGCGGGUUCGAGUCCCGUACGGAACG [A15C A20G G25C C29U U35C A43U], the yeast fitness was at most 0.5.
